# ChEMBL document CHEMBL4334444, “Studies of Jatrogossone A as a Reactive Oxygen Species Inducer in Cancer Cellular Models” (J Nat Prod, 2019)
# The source made the active and inactive calls. The rule behind the calls is not given here.
# Tests used:
# U2OS [1] = assay: Ratio of concentration required for induction of apoptosis in human U2OS cells to concentration required for induction of mito-phagy in human U2OS cells transfected with mKeima-Red-Mito-7; assay type: functional
# KOPN-8 [2] = assay: Cell cycle arrest in human KOPN8 cells assessed as increase in accumulation at G2/M phase at 10 uM incubated for 24 hrs by propidium iodide staining based flow cytometric analysis relative to control; assay type: functional
# How it was run: (§1)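 KOPN-8 plated at 1.00 × 10^6 cells/plate, held 12 h at 37 °C, treated 24 h at 10 μM; DMSO vehicle and 2 μM staurosporine as controls. Cells fixed in cold methanol, RNase-treated, stained with PI (50 μg/mL); cell-cycle distribution by flow cytometry.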
# [3] = Half life in human liver microsomes; assay type: ADME, Microsome
# BJ = assay: Cytotoxicity against human BJ cells assessed as cell viability at >100 uM by CellTiter-Glo assay; assay type: cell-based
# How it was run: (§2)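 CellTiter-Glo luminescent viability readout. Cells kept at 37 °C under 5% CO2. HMEC primary cells grown in basal medium with growth kit; leukemia lines and murine BCR-ABL (WT, Bax/Bak DKO) cultured per earlier description. Positive controls: staurosporine 25 μM, gambogic acid 10 μM, a toxic quinoline. At least two biological replicates in technical triplicate; luminescence normalized to untreated controls; EC50 computed.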
# [4] = Half life in human plasma; assay type: ADME, cell-free
# KOPN-8 [5] = assay: Induction of apoptosis in human KOPN8 cells assessed as increase in late apoptotic cells at 10 uM after 24 hrs by Annexin V-FITC and propidium iodide staining based flow cytometry relative to control; assay type: functional
# How it was run: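 KOPN-8 cells were plated at 1.00 × 10^6 per plate and held 12 h at 37 °C, then treated 24 h; positive control 2 μM staurosporine, vehicle DMSO. Cells were stained with Annexin V-FITC and PI and analysed by flow cytometry (FACSCalibur). Profiles are representative of three independent biological replicates.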
# U2OS [6] = assay: Induction of apoptosis in human U2OS cells assessed as increase in caspase 3/7 activity incubated for 24 hrs by caspase 3/7 reagent based ApoTox-Glo triplex assay; assay type: functional, cell-based
# How it was run: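 ApoTox-Glo Triplex assay in KOPN-8 or U2OS cells. Cells were incubated 12 h at 37 °C, then treated 24 h across 100–0.15 μM. Viability (GF-AFC, 400Ex/505Em) and cytotoxicity (bis-AAF-R110, 485Ex/520Em) were read after 30 min at 37 °C. Caspase-Glo 3/7 luminescence was then read after 0.5 h at room temperature. Values are mean ± SEM of three independent experiments.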
# [7] = Stability in DMSO assessed as micheal adduct formation by measuring intact compound incubated for 16 hrs in presence of glutathione by NMR analysis; assay type: physicochemical
# PBMC = assay: Cytotoxicity against human PBMC cells assessed as cell viability at >100 uM by CellTiter-Glo assay; assay type: cell-based; how it was run: as §2
# [8] = Half life in simulated gastric fluid; assay type: ADME
# KOPN-8 [9] = assay: Induction of mitochondrial membrane potential loss in human KOPN8 cells at 10 uM after 24 to 48 hrs by TMRM staining based flow cytometric analysis; assay type: functional, cell-based
# How it was run: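 TMRM flow cytometry. KOPN-8 (4 × 10^4 or 5 × 10^5 per well) or MCF-7 (2 × 10^4 or 2 × 10^5 per well) were seeded 24 h, then treated 24–48 h. FCCP 10 μM was added 10 min before staining as positive control. Cells were stained with TMRM 100 nM for 0.5 h, then PBS-washed, resuspended in PBS with 1% FBS and analysed by flow cytometry; DAPI flagged compromised cells.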
# KOPN-8 [10] = assay: Decrease in cell viability in human KOPN8 cells incubated for 24 hrs by GF-AFC reagent based ApoTox-Glo triplex assay; assay type: functional
# How it was run: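 ApoTox-Glo Triplex: cells held 12 h at 37 °C, then treated 24 h (100−0.15 μM). Viability/cytotoxicity reagent added, shaken, 30 min at 37 °C; viability read as GF-AFC fluorescence at 400Ex/505Em. Caspase-Glo 3/7 then added, 0.5 h at room temperature, luminescence read. Mean ± SEM of three independent experiments.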
# MDA-MB-231 [11] = assay: Induction of ROS colocalization in mitochondria of human MDA-MB-231 cells at 30 uM incubated for 1 hr by CellROX green reagent/mitotracker deep red staining based confocal microscopic method; assay type: functional, cell-based
# How it was run: (§3)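 MDA-MB-231 plated at 4 × 10^4/well in phenol-red-free medium, 12 h at 37 °C; for rescue, NAC 100 μM pretreatment 0.5 h. Compound 30 μM or DMSO for 1 h, then CellROX green 5 μM final, MitoTracker Deep Red 250 nM, Hoechst 33342 500 nM (0.5 h before imaging). Washed twice, live spinning-disk confocal at 63×; two independent experiments.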
# [12] = Stability in DMSO assessed as micheal adduct formation by measuring intact compound incubated for 16 hrs in presence of NAC by NMR analysis; assay type: physicochemical
# MDA-MB-231 [13] = assay: Induction of ROS colocalization in mitochondria of human MDA-MB-231 cells at 30 uM incubated for 1 hr in presence of NAC by CellROX green reagent/mitotracker deep red staining based confocal microscopic method; assay type: functional, cell-based; how it was run: as §3
# HMEC = assay: Cytotoxicity against human HMEC cells assessed as cell viability at >100 uM by CellTiter-Glo assay; assay type: cell-based; how it was run: as §2
# KOPN-8 [14] = assay: Cell cycle arrest in human KOPN8 cells assessed as decrease in accumulation at G1/G0 phase at 10 uM incubated for 24 hrs by propidium iodide staining based flow cytometric analysis relative to control; assay type: functional; conditions: KOPN-8, 24 h; how it was run: as §1
# B-ALL = assay: Cytotoxicity against BCR-ABL p185- positive mouse B-ALL cells overexpressing human BCL-xL assessed as inhibition of cell viability after 24 hrs by AnnexinV-FITC/propidium iodide staining based flow cytometric analysis; assay type: functional
# SUM149PT = assay: Antiproliferative activity against human SUM149 cells assessed as reduction in cell viability at >10 uM after 48 hrs by propidium iodide staining based fluorescence assay; assay type: functional
# How it was run: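 MDA-MB-231 and SUM149 seeded at 6 × 10^4 to 2 × 10^5 cells/well, cultured 24 h, then exposed for 48 h. Cells fixed in cold methanol, stained with 0.4% propidium iodide, fluorescence imaged. Viability expressed as percent surviving cells relative to vehicle wells.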
# SEM cells = assay: Antiproliferative activity against human SEM cells assessed as reduction in cell viability at 0.1 to 250 uM by CellTiter-Glo assay; assay type: functional, cell-based; how it was run: as §2
# MCF7 = assay: Induction of apoptosis in human MCF7 cells assessed as increase in cleaved PARP 1 level at 1 to 10 uM after 3 hrs by Western blot analysis; assay type: functional, cell-based
# How it was run: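 Western blot of KOPN-8 and MCF-7 lysates made in RIPA-type buffer (Tris pH 7.5, Triton X-100, deoxycholate, SDS) with protease and phosphatase inhibitors. 30 μg protein per lane was run on 4–12% Bis-Tris SDS-PAGE and transferred to nitrocellulose. Blots were probed for cleaved caspase-7 and PARP-1 and detected with IR-dye secondaries. Menadione served as positive control: 10 μM in KOPN-8, 30 μM in MCF-7. Blots are representative of three independent experiments.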
smiles,measurement,setting,value
CC(=O)O[C@H]1/C2=C/[C@@H](C)C(=O)C[C@H]3[C@@H](/C=C(\C)C(=O)[C@H]2C[C@H]1C)C3(C)C,Ratio,U2OS [1],5
same,Activity,KOPN-8 [2],10%
same,half-life,[3],0.517 h
same,Activity,BJ,Non-Toxic
same,half-life,[4],19.5 h
same,Activity,KOPN-8 [5],15%
same,Activity,U2OS [6],Dose-dependent effect
same,Stability,[7],Stable
same,Activity,PBMC,Non-Toxic
same,half-life,[8],124 h
same,Activity,KOPN-8 [9],inactive
same,inhibition,KOPN-8 [10],Dose-dependent effect
same,Activity,MDA-MB-231 [11],Active
same,Stability,[12],Stable
same,Activity,MDA-MB-231 [13],inactive
same,Activity,HMEC,Non-Toxic
same,inhibition at 10 µM,KOPN-8 [14],5%
same,IC50,B-ALL,23.8 µM
same,inhibition,SUM149PT,Active
CC1=C2CC(C)(C)/C=C/C(=O)/C(C)=C\C3=C[C@H](C)C[C@]3(O2)C1=O [JATROPHONE],inhibition,SEM cells,Active
same,Activity,MCF7,Active
